Granule exo inh = LAMP-1 surface exposure blockers, TALL-104 cells – cell-based, flow cytometry, MLPCN library, primary screen. TALL-104 LAMP-1 surface exposure; cells stimulated with thapsigargin and PMA. inhibition, % at 10 µM. hit rate 0.66% among 360,000;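 active = inhibition above about 55%, limit read from the data; inconclusive = no clear call, values can overlap the other calls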
ABHD5 PLIN5 PPI = ABHD5-PLIN5 interaction inhibitors, primary screen, cell lysate, split luciferase complementation, luminescence; hit rate 0.78% among 360,000; inhibition, % at 4 µM; Perilipin-5 (Homo sapiens) + 1-acylglycerol-3-phosphate O-acyltransferase ABHD5 (Homo …; Split G. princeps luciferase complementation, 4 h; AID 602281, 2012;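 active = inhibition above the mean inhibition across every tested compound plus 3 SD, cut at about 22% in these data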;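 also: 0% = DMSO only wells and the 100% control is not disclosed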
Mdm2 MdmX PPI = inhibitors of human Mdm2-MdmX association, primary screen, cell-based, luminescence, split luciferase, SaOS-2, uHTS; inhibition, % at 8 µM; AID 485346, 2010; Protein Mdm4 (Homo sapiens) + E3 ubiquitin-protein ligase Mdm2 (Homo sapiens), …; SaOS-2 split-luciferase Mdm2/MdmX complementation; hit rate 3% among 330,000;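 active = inhibition of at least 50% at 8 µM in the primary screen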
CHOP UPR activ = activators of apoptotic CHOP UPR arm, primary screen, cell-based, CHO-CHOP luciferase reporter, luminescence, uHTS; UPR activation; percent of tunicamycin response over DMSO baseline; activation, % at 10 µM; hit rate 0.34% among 330,000; AID 449763, 2010;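 active = at 10 µM dose, activation of 40% or more, normalized to positive control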;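 also: 100% = tunicamycin at 10 µg/mL and 0% = DMSO alone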
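Assay system: CHO-CHOP cells, stable luciferase reporter of PERK-eIF2a-CHOP signalling / Buffer or medium: F12 plus 10% serum / Compound dosing: one dose, 10 µM in 0.5% DMSO / Times: 6 h compound treatment, 37 °C / Technique: luciferase luminescence / Read-out: % reporter activation, DMSO baseline versus tunicamycin full activation / Benchmarks: tunicamycin and DMSO controls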
XBP1 UPR activ = activators of adaptive XBP1 UPR arm, primary screen, cell-based, CHO-XBP1 luciferase reporter, luminescence, uHTS. hit rate 0.33% among 330,000. activation, % at 20 µM. IRE1-XBP1 UPR activation; percent of tunicamycin response, DMSO as zero. AID 463104, 2010;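 active = versus positive control, 20 µM dose yields 30% or more activation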;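 also: 100% = tunicamycin at 10 µg/mL and 0% = DMSO only wells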
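Material: IRE1-XBP1 luciferase reporter CHO line / Quantity: one thousand reporter cells per well / Buffer or medium: F12 with 10% serum / Compound: 20 µM single concentration, DMSO 1% / Times: 6 h treatment, 37 °C / Detection: Steady-Glo luciferase glow luminescence, 10 min after reagent addition / Benchmarks: tunicamycin high, DMSO low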
UPR CHOP confirm = activators of apoptotic CHOP UPR arm, confirmation, cell-based, CHO-CHOP luciferase reporter, single concentration. CHO-CHOP cells, CHOP-luciferase reporter luminescence; percent of tunicamycin response, DMSO as zero. AID 463112, 2010. shares compounds with CHOP UPR activ. activation, % at 10 µM. hit rate 64% among 1,000; in the data active = activation above about 33%;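 also: 0% = DMSO wells and 100% = tunicamycin 10 µg/mL wells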
Starred values were filed as active, the others as inactive; ? = inconclusive; nt = not tested or not shown. Hits are enriched below; roughly 4% of the tested compounds scored in any of these assays.

SMILES | Granule exo inh | ABHD5 PLIN5 PPI | Mdm2 MdmX PPI | CHOP UPR activ | XBP1 UPR activ | others
CCCCCn1c(=O)c(C(=O)Nc2ncccc2C)c(O)c2ccccc21 | -4.5 | -7.6 | 18.1 | 46.1* | 35.7* | UPR CHOP confirm=23.9
Oc1ccccc1-[n+]1c(-c2ccccc2)cc(-c2ccccc2)c(O)c1-c1ccccc1 | 74.4* | -3.2 | 39.9 | 3.9 | 1.3
CC1CCN2c3nc4ccccn4c(=O)c3CC3(C(=O)N(C)C(=O)N(C)C3=O)C2C1 (stereo not given) | -3.0 | -5.2 | -11.7 | -2.1 | 2.4
COc1cccc(N2C(=O)NC(=O)C3(Cc4cc(C)ccc4N(C)C3)C2=O)c1 (stereo not given) | -5.9 | 4.9 | 8.5 | -1.6 | -2.7
CCOC(=O)[C@]12Cc3c(cc(OC)c(OC)c3OC)[C@H]1N(C)C(=O)c1cc(OC)ccc12 | 2.9 | 22.8* | nt | nt | nt
COC(=O)C1=C(c2cc3ccccc3s2)C[C@@H]2CC[C@H]1N2C(=O)N1CCCC1 | 3.4 | 3.7 | 10.3 | 0.9 | -1.6
O=C1NC(=O)N(CCc2ccc(F)cc2)C(=O)/C1=C/c1cccs1 | 79.9* | -12.6 | 5.3 | 4.2 | 10.3
CCOP(=O)(CCP(=O)(OCC)OCC)OCC.C[CH2][Sn]([Cl])([Cl])[CH2]C | -9.1 | 78.2* | nt | nt | nt
CCOC(=O)[C@]12Cc3ccccc3[C@H]1N(C)C(=O)c1cc(OC)ccc12 | -6.8 | 11.0 | nt | nt | nt
CCn1c(O)c(N=Nc2cccc(S(=O)(=O)N3CCOCC3)c2)c(=O)n(CC)c1=S | 1.4 | 2.6 | 44.0 | 41.4* | -1.1 | UPR CHOP confirm=4.6
COC(COC(N)=O)C1=C(N2CC2)C(=O)C(C)=C(N2CC2)C1=O (stereo not given) | 1.0 | -21.8 | nt | nt | nt
CCCOC(=O)Nc1ccc([As](=O)(O)O)cc1NC(=O)OCCC | -8.0 | 5.5 | -14.2 | 1.1 | -3.5
OCC[N+]12CCC(CC1)C(C(O)(c1ccccc1)c1ccccc1)C2 (stereo not given) | 2.8 | -0.3 | 3.0 | 1.6 | -3.3
COc1ccc(N2C(=O)/C(=C/c3cccs3)C(=O)NC2=S)cc1 | -3.9 | 0.5 | 0.1 | 462.0* | -6.9 | UPR CHOP confirm=157.3*
O=S(=O)(c1ccc(Cl)cc1)N1Cc2cc(Br)ccc2-n2nncc2C1 | -2.5 | 5.5 | nt | nt | nt
O=C(O)c1cc[c]([Hg][Cl])cc1 | 35.4 | 82.4* | -13.0 | 1.8 | -3.0
CCn1nc(-c2cccs2)nc2c(=O)n(C)c(=O)nc1-2 | 79.1* | -10.8 | nt | nt | nt
CN(C)C(=O)Oc1ccc(Br)c2ccccc12 | -11.7 | -2.4 | -10.7 | 1.0 | -0.2
CC(C)n1c(O)c(C2c3cc(Cl)ccc3Oc3[nH]c(=O)n(C(C)C)c(=O)c32)c(=O)[nH]c1=O (stereo not given) | 0.5 | 37.2* | nt | nt | nt
CCOC(=O)c1c(-n2c(C)cc(/C=C3/C(=O)NC(=O)N(CC)C3=O)c2C)sc2c1CCCC2 | 12.9 | -9.5 | 32.5 | 1.1 | -1.3
CCCCn1c(O)c(C(C)=NCc2ccc3c(c2)OCO3)c(=O)[nH]c1=O | 8.3 | 0.0 | 28.7 | -0.7 | -1.6
Cc1cccc(N=C2c3cc([N+](=O)[O-])ccc3-c3c2cc([N+](=O)[O-])cc3[N+](=O)[O-])c1 | 0.1 | 22.1* | nt | nt | nt
COc1cc2c(cc1OC)C(C(=O)N1CCC3(CC1)OCCO3)C(c1ccccc1F)N(C)C2=O (stereo not given) | 5.7 | -6.3 | 18.1 | -0.4 | -0.7
COCCCNC(=O)Cn1cc(/C=C2\C(=O)NC(=O)N(c3ccccc3F)C2=O)c2ccccc21 | ? | 27.0* | 10.6 | -2.0 | -5.8
CCOc1cc(/C=C2/C(=O)NC(=O)N(c3ccc(CC)cc3)C2=O)ccc1OC(=O)c1cccs1 | 1.6 | 22.0* | 11.3 | 0.6 | 1.8
SMILES | Granule exo inh | ABHD5 PLIN5 PPI | Mdm2 MdmX PPI | CHOP UPR activ | XBP1 UPR activ | others
CCOc1ccc(-n2c(-c3cccs3)nc3ccccc3c2=O)cc1 | -0.4 | 2.4 | 20.2 | -0.8 | -3.9
COc1ccc(N2C(=O)/C(=C/C=C/c3ccccc3[N+](=O)[O-])C(=O)NC2=S)cc1 | nt | nt | 11.5 | 355.5* | -6.7 | UPR CHOP confirm=90.2*
CCC1(CC)C(=O)N(C)C(=O)NC1=NC | -0.6 | 5.4 | 17.5 | 1.5 | 0.0
CCOC(=O)c1c(-n2c(C)cc(C=C3C(=O)NC(=S)NC3=O)c2C)sc2c1CCCC2 | 2.2 | -15.5 | -5.7 | 185.1* | 4.5 | UPR CHOP confirm=-10.9
COC(=O)C1=Nc2ccccc2/C1=C\c1c(O)n(-c2ccc(OC)cc2)c(=O)[nH]c1=O | -2.0 | 37.6* | -11.7 | 0.0 | -3.2
CN(CCc1ccccc1)Cc1c[nH]c2ccccc12 | 1.5 | -4.0 | 33.0 | 87.8* | 4.7 | UPR CHOP confirm=19.6
CCCCCCC(=O)N/N=C/c1c(O)n(C2CC2)c(=S)[nH]c1=O | 0.4 | 7.5 | 4.8 | -1.0 | -3.1
Cc1cccc(N2C(=O)NC(=O)/C(=C/c3ccc(N4CCOCC4)cc3)C2=O)c1 | 1.2 | 22.5* | 21.7 | 0.6 | -1.6
COc1ccc(N2C(=O)/C(=C/c3ccc(N(C)C)o3)C(=O)NC2=S)cc1 | 5.1 | 23.0* | -1.4 | -0.8 | -2.2
Cc1ccc(-n2c(O)c(C=NCCN3CCNCC3)c(=O)[nH]c2=S)cc1 | -7.8 | -7.5 | -24.5 | 0.9 | -2.4
O=c1c2ccccc2nc(CN2CCOCC2)n1-c1ccccc1F | 2.2 | -1.4 | 30.2 | 1.1 | 2.3
O=[N+]([O-])/C=C/c1c(Cl)cccc1Cl | 31.6 | 22.2* | nt | nt | nt
Cc1cccc(N2C(=O)NC(=O)/C(=C\c3ccc(N4CCOCC4)cc3)C2=O)c1 | 10.6 | 3.0 | 18.5 | 1.2 | 1.5
C[C@]12CC[C@H](O)CC1=CC(=O)C1C2CC[C@]2(C)C(=O)[C@H](O)CC12 (stereo not given in full) | 12.0 | -2.9 | 16.0 | -1.9 | -3.5
O=c1[nH]c(=S)n(C2CC2)c(O)c1C=Nc1cccc(C(F)(F)F)c1 | -11.9 | -1.2 | 23.1 | 46.1* | 23.0 | UPR CHOP confirm=35.5*
COC(=O)C1=C(c2ccc(Cl)c(C(F)(F)F)c2)C[C@@H]2CC[C@H]1N2C(=O)NCc1ccc2c(c1)OCO2 | 76.1* | -0.2 | 16.9 | -0.7 | -2.5
COc1cccc(N2C(=O)/C(=C/c3ccc(C)o3)C(=O)NC2=S)c1 | -6.6 | 5.8 | -12.1 | 262.1* | -1.0 | UPR CHOP confirm=0.1
O=[N+]([O-])c1ccc(N2CCNCC2)cc1Sc1ccccn1 | 1.1 | 6.3 | 13.1 | -0.7 | 1.9
CC(C)N1C(=O)/C(=C/C=C/c2ccco2)C(=O)N(Cc2ccco2)C1=O | 0.3 | 20.0 | 27.8 | 45.1* | 8.3 | UPR CHOP confirm=156.4*
Cc1ccc(OP(N)(=O)Oc2ccc(C)cc2)cc1 | -3.6 | 0.3 | 9.0 | -0.7 | 2.2

Bioassay records (PubChem)
